Data reported in ChEMBL document CHEMBL5252510, “A Novel Potent Oral Series of VEGFR2 Inhibitors Abrogate Tumor Growth by Inhibiting Angiogenesis” (J Med Chem, 2016).

What was measured:
BaF3 [1] = experiment: Antiproliferative activity against mouse BaF3 cells expressing Tel-IGF-1R assessed as cell growth inhibition measured after 72 hrs by Alamar Blue assay; conditions: BaF3, 72 h
[2] = target: Vascular endothelial growth factor receptor 1 (Homo sapiens, UniProt P17948); experiment: Inhibition of human recombinant GST-fused VEGFR1 kinase domain transphosphorylation expressed in baculovirus expression system using poly-Glu-Tyr (4:1) as substrate measured after 10 mins in presence of gamma-[33P]-ATP by scintillation counting analysis
In short: (§1)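 GST-fused kinase domains were expressed in baculovirus and purified on glutathione-Sepharose. 10 min at ambient temperature, stopped with EDTA. Filter binding and scintillation counting. IC50 by linear regression of percent inhibition.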

BaF3 [3] = experiment: Antiproliferative activity against mouse BaF3 cells expressing Tel-FGFR3 assessed as cell growth inhibition measured after 72 hrs by Alamar Blue assay; conditions: BaF3, 72 h
[4] = Toxicity in C57BL/6jNpa mouse harbouring mouse B16-BL6 cells assessed as effect on hematocrit levels at 3 mg/kg, po qd administered started on day 7 post implantation measured after 21 days; assay type: organism-based; conditions: in vivo, 504 h, time 7-21 day
In short: (§2)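 B16/BL6 melanoma cells (50000) injected intradermally into dorsal pinna of both ears of female mice (18–20 g). Randomized on day 7 into groups of 5-6 by primary tumor size, then dosed orally once daily for 14 days in PEG300 or PEG200. Sacrificed day 21; blood analysed directly for platelets, red and white cell counts, hematocrit. Body and spleen weight recorded versus healthy naive mouse.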

[5] = Dose normalized AUC(0 to infinity) in Sprague-Dawley rat at 50 mg/kg, po measured upto 24 hrs by HPLC/UV analysis; assay type: ADME, organism-based; conditions: in vivo
In short: (§3)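 Female Sprague Dawley rats, 8 weeks old, catheterized. Oral suspension in 0.5 % carboxymethyl cellulose at 50 mg/kg, n=3. Bioavailability taken against 3 mg/kg iv. Plasma sampled 5 min–24 h. Cmax and AUC(0–∞) dose-normalized.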

[6] = Toxicity in C57BL/6jNpa mouse harbouring mouse B16-BL6 cells assessed as effect on animal well-being at 3 mg/kg, po qd administered started on day 7 post implantation measured after 21 days; assay type: organism-based; conditions: in vivo, 504 h, time 7-21 day
In short: (§4)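 Female C57BL/6JNpa mice received 50000 B16/BL6 cells intradermally in both ear pinnae. Randomized on day 7 into groups of 5–6, then dosed 3 mg/kg p.o. daily in PEG200/PEG300 for 14 days. Behavior and well-being were observed. On day 21, blood was analysed for platelet, red and white cell counts and hematocrit.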

[7] = Toxicity in C57BL/6jNpa mouse harbouring mouse B16-BL6 cells assessed as effect on blood platelet count at 3 mg/kg, po qd administered started on day 7 post implantation measured after 21 days; assay type: organism-based; conditions: in vivo, 504 h, time 7-21 day; in short: as §4
[8] = Half-life in Sprague-Dawley rat at 3 mg/kg, iv measured upto 24 hrs by HPLC/UV analysis; assay type: ADME, organism-based; conditions: in vivo
In short: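 Female Sprague Dawley rats, 8 weeks old, catheterized in the jugular vein and femoral artery, recovered 96 h. IV dose 3 mg/kg in ethanol/NMP/PEG400/5 % glucose (10/10/50/30). n=2. Plasma sampled at 5, 15, 30 min and 1, 2, 4, 6, 8, 24 h.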

BaF3 [9] = experiment: Antiproliferative activity against mouse BaF3 cells expressing PTC3-RET assessed as cell growth inhibition measured after 72 hrs by Alamar Blue assay; conditions: BaF3, 72 h
[10] = Toxicity in C57BL/6jNpa mouse harbouring mouse B16-BL6 cells assessed as effect on spleen weight at 3 mg/kg, po qd administered started on day 7 post implantation measured after 21 days; assay type: organism-based; conditions: in vivo, 504 h, time 7-21 day; in short: as §2
[11] = Tmax in Sprague-Dawley rat at 50 mg/kg, po measured upto 24 hrs by HPLC/UV analysis; assay type: ADME, organism-based; conditions: in vivo; in short: as §3
B16-BL6 [12] = experiment: Antitumor activity against mouse B16-BL6 cells implanted in C57BL/6jNpa mouse assessed as metastatic tumor growth inhibition at 3 mg/kg, po qd administered started on day 7 post implantation measured after 21 days relative to control; assay type: functional; conditions: time 7-21 day, read-out: TGI
In short: (§5)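 Female C57BL/6JNpa mice, 50000 B16/BL6 cells intradermally in both ear pinnae; primary tumor area (mm²) imaged days 7, 14, 21; randomized day 7 into groups of 5-6, oral dosing in PEG200 or PEG300 vehicle daily (or every 2 days) for 14 days; day 21 cervical lymph nodes weighed, metastasis lysates assayed for TIE-2 by ELISA; T/C ratios.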

[13] = Toxicity in C57BL/6jNpa mouse harbouring mouse B16-BL6 cells assessed as effect on body weight at 3 mg/kg, po qd administered started on day 7 post implantation measured after 21 days; assay type: organism-based; conditions: in vivo, 504 h, time 7-21 day; in short: as §2
BaF3 [14] = experiment: Antiproliferative activity against mouse BaF3 cells expressing Tel-PDGFRbeta assessed as cell growth inhibition measured after 72 hrs by Alamar Blue assay; conditions: BaF3, 72 h
BaF3 [15] = experiment: Antiproliferative activity against mouse BaF3 cells expressing FLT3-ITD assessed as cell growth inhibition measured after 72 hrs by Alamar Blue assay; conditions: BaF3, 72 h
[16] = Toxicity in C57BL/6jNpa mouse harbouring mouse B16-BL6 cells assessed as drug tolerability at 3 mg/kg, po qd administered started on day 7 post implantation measured after 21 days; assay type: organism-based; conditions: in vivo, 504 h, time 7-21 day; in short: as §4
[17] = Volume of distribution at steady state in Sprague-Dawley rat at 3 mg/kg, iv measured upto 24 hrs by HPLC/UV analysis; assay type: ADME, organism-based; conditions: in vivo, read-out: Vdss
In short: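 Female Sprague Dawley rats, 8 weeks, jugular vein and femoral artery catheters, 96 h recovery. IV 3 mg/kg in ethanol/NMP/PEG400/D5W (10/10/50/30), n=2.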

[18] = target: Vascular endothelial growth factor receptor 3 (Homo sapiens, UniProt P35916); experiment: Inhibition of human recombinant GST-fused VEGFR3 kinase domain transphosphorylation expressed in baculovirus expression system using poly-Glu-Tyr (4:1) as substrate measured after 10 mins in presence of gamma-[33P]-ATP by scintillation counting analysis; in short: as §1
[19] = Dose normalized Cmax in Sprague-Dawley rat at 50 mg/kg, po measured upto 24 hrs by HPLC/UV analysis; assay type: ADME, organism-based; conditions: in vivo; in short: as §3
[20] = Oral bioavailability in Sprague-Dawley rat at 50 mg/kg measured upto 24 hrs by HPLC/UV analysis; assay type: ADME, organism-based; conditions: in vivo; in short: as §3
HUVEC = experiment: Antiproliferative activity against VEGF-stimulated HUVEC cells assessed as cell growth inhibition measured after 24 hrs by BrdUrd incorporation based spectrophotometric analysis; conditions: Homo sapiens
BaF3 [21] = experiment: Antiproliferative activity against mouse BaF3 cells assessed as cell growth inhibition measured after 72 hrs by Alamar Blue assay; conditions: BaF3, 72 h
[22] = target: Vascular endothelial growth factor receptor 2 (Mus musculus, UniProt P35918); experiment: Inhibition of mouse recombinant GST-fused VEGFR2 kinase domain expressed in baculovirus expression system using poly-Glu-Tyr (4:1) as substrate measured after 10 mins in presence of gamma-[33P]-ATP by scintillation counting analysis; in short: as §1
B16-BL6 [23] = experiment: Antitumor activity against mouse B16-BL6 cells implanted in C57BL/6jNpa mouse assessed as primary tumor growth inhibition at 3 mg/kg, po qd administered started on day 7 post implantation measured after 21 days relative to control; assay type: functional; conditions: time 7-21 day, read-out: TGI; in short: as §5
B16-BL6 [24] = experiment: Antitumor activity against mouse B16-BL6 cells implanted in C57BL/6jNpa mouse assessed as primary tumor growth inhibition by measuring T/C ratio at 3 mg/kg, po qd administered started on day 7 post implantation measured after 21 days; assay type: functional; conditions: time 7-21 day; in short: as §5

Sequence of Vascular endothelial growth factor receptor 2 (P35918 whole entry, the tested form may be a part): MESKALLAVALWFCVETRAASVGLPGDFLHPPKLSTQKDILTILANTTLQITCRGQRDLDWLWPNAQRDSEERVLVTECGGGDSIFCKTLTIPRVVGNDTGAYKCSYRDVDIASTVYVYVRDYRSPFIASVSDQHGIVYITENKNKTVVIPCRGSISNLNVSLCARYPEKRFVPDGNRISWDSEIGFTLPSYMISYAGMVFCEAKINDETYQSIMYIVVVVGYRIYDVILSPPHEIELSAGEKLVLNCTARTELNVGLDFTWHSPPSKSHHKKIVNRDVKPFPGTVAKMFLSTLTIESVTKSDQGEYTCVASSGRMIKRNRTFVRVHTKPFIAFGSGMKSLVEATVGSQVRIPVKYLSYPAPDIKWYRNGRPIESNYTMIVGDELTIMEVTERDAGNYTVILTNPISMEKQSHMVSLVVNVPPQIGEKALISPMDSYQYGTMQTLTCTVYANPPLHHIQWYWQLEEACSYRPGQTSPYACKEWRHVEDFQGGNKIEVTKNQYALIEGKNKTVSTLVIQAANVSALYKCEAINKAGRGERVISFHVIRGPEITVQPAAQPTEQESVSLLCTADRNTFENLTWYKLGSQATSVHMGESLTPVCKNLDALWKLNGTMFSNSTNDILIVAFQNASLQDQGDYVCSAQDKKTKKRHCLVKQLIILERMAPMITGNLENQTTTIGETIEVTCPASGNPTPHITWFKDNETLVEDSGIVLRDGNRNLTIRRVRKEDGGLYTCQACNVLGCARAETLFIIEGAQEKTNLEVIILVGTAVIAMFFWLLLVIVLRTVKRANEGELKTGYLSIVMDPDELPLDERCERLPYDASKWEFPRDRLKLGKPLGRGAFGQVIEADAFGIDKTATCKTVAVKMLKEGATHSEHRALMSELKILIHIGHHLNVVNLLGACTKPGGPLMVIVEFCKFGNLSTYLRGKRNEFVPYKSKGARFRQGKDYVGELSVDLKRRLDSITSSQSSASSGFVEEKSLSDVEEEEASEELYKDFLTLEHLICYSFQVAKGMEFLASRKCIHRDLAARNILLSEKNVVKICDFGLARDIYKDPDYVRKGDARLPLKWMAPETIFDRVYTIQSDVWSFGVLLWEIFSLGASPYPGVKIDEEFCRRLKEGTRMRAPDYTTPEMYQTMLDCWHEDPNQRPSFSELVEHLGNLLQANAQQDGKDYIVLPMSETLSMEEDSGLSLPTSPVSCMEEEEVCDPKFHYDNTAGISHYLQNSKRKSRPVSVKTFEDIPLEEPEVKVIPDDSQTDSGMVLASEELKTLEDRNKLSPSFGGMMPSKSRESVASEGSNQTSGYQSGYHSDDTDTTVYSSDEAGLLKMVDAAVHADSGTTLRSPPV
Sequence of Vascular endothelial growth factor receptor 1 (P17948 whole entry, the tested form may be a part): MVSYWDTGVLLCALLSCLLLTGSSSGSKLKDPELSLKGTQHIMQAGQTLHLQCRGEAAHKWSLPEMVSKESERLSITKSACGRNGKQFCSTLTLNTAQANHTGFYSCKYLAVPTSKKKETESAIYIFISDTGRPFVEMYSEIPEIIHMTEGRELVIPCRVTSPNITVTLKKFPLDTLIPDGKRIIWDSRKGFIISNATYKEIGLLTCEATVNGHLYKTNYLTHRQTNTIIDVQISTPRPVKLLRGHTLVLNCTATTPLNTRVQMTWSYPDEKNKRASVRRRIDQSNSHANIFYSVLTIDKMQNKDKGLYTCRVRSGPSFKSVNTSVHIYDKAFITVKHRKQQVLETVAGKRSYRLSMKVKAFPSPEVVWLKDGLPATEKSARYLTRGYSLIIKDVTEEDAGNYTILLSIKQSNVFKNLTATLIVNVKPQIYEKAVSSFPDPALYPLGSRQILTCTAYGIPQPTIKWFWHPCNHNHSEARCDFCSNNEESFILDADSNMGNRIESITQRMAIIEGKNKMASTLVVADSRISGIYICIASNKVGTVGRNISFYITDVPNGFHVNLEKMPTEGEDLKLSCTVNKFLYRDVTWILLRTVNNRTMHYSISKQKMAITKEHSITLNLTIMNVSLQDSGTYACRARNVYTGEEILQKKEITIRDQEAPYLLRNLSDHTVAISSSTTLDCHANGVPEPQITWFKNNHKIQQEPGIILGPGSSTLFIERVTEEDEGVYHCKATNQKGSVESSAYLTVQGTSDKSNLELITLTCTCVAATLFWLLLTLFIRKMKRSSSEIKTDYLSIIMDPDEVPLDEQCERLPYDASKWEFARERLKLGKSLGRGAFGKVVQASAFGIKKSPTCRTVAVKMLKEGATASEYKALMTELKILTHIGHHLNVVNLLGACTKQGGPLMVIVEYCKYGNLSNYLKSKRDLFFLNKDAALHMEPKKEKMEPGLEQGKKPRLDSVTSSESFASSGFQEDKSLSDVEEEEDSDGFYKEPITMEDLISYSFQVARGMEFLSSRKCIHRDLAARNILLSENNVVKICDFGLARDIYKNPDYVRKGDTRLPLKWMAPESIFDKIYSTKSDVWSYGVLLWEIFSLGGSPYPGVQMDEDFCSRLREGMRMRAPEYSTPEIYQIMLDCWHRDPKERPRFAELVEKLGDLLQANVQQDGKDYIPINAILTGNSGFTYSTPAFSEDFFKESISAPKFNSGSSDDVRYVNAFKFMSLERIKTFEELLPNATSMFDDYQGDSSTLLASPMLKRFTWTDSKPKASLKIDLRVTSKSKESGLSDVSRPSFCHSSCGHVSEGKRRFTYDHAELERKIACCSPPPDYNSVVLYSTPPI
Sequence of Vascular endothelial growth factor receptor 3 (P35916 whole entry, the tested form may be a part): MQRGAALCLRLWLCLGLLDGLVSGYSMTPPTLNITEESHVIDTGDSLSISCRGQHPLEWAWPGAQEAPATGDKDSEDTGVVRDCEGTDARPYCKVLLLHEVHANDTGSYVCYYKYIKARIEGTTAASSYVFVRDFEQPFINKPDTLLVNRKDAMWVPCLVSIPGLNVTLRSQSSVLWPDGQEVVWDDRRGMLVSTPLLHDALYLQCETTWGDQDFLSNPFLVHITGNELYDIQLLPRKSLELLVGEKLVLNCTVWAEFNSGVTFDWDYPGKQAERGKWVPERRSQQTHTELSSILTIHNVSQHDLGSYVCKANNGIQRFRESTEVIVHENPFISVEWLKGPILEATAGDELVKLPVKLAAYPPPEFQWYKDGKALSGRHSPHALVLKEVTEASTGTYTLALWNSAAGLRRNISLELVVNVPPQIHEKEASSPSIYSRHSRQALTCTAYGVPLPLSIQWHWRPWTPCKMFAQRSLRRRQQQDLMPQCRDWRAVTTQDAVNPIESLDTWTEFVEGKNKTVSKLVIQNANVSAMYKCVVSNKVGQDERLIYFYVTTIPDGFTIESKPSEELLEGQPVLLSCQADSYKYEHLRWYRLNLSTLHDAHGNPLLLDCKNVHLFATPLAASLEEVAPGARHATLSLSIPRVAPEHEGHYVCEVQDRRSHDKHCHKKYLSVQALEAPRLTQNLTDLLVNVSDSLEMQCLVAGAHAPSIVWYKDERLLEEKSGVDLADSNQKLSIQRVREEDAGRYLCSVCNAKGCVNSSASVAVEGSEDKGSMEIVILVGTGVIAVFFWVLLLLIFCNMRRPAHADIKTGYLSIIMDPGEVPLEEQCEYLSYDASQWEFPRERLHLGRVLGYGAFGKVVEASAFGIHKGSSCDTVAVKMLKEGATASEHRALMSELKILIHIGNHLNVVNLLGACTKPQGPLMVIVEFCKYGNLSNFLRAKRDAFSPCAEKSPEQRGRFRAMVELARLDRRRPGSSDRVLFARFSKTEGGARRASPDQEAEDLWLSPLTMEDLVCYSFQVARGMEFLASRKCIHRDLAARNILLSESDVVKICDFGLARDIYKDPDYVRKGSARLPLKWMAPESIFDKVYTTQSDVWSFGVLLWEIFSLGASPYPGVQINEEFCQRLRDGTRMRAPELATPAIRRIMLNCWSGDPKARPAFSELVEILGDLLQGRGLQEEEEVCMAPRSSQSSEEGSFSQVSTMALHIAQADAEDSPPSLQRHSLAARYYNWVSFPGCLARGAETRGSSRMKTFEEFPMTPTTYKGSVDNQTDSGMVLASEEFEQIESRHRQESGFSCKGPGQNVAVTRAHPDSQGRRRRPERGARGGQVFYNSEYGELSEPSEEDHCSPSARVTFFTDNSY

SMILES	IC50 (BaF3 [1]) [nM]	IC50 [2] [nM]	IC50 (BaF3 [3]) [nM]	Activity [4]	AUC/dose [5] [µmol·h/L]	Activity [6]	Activity [7]	IC50 (BaF3 [9]) [nM]	Activity [10]	inhibition in vivo at 3 mg/kg (B16-BL6 [12]) [%]	Activity [13]	IC50 (BaF3 [14]) [nM]	IC50 (BaF3 [15]) [nM]	Activity [16]	IC50 [18] [nM]	IC50 (HUVEC) [nM]	IC50 (BaF3 [21]) [nM]	IC50 [22] [nM]	inhibition in vivo at 3 mg/kg (B16-BL6 [23]) [%]	T/C (B16-BL6 [24])	further results
Nc1cc(Oc2ccc3c(C(=O)Nc4ccc(F)c(C(F)(F)F)c4)cccc3c2)ncn1	> 10000	333	2660	Non-Toxic	4.19	Non-Toxic	Non-Toxic	40	Non-Toxic	71	Non-Toxic	10	4780	Non-Toxic	235	0.003	> 10000	125	54	0.34	half-life [8]: 18.3 h; Tmax [11]: 8 h; Vd [17]: 1.5 L/kg; Cmax/dose [19]: 80 nM; bioavailability [20]: 9%
Nc1nccc(Oc2ccc3c(C(=O)Nc4cccc(C(F)(F)F)c4)cccc3c2)n1	> 10000	820	8270			Non-Toxic		152	Non-Toxic	71	Non-Toxic	9	> 10000	Non-Toxic	420	0.12	> 10000	165	54	0.46	
Nc1cc(Oc2ccc3c(C(=O)Nc4cccc(C(F)(F)F)c4)cccc3c2)ncn1	> 10000	81	2280	Non-Toxic	0.67	Non-Toxic	Non-Toxic	9	Non-Toxic	71	Non-Toxic	4	5650	Non-Toxic	50	1.7	> 10000	37	54	0.22	half-life [8]: 4.1 h; Tmax [11]: 4 h; Vd [17]: 0.9 L/kg; Cmax/dose [19]: 50 nM; bioavailability [20]: 5%
Nc1nccc(Oc2ccc3c(C(=O)Nc4ccc(F)c(C(F)(F)F)c4)cccc3c2)n1	8900	223	8260	Non-Toxic	1.37	Non-Toxic	Non-Toxic	226	Non-Toxic	71	Non-Toxic	16	8200	Non-Toxic	177	0.077	> 10000	320	54	0.1	half-life [8]: 16 h; Tmax [11]: 5 h; Vd [17]: 3.5 L/kg; Cmax/dose [19]: 70 nM; bioavailability [20]: 9%
O=C(Nc1cccc(C(F)(F)F)c1)c1cccc2cc(Oc3cc(CO)ncn3)ccc12 [BFH-772]	7200	1700	6540			Non-Toxic		104	Non-Toxic	71	Non-Toxic	27	> 10000	Non-Toxic	1100	< 0.01	> 10000	1500	54	0.26	
